Experimental data published in ChEMBL document CHEMBL2057152, “Synthesis and antibacterial activity against Clostridium difficile of novel demethylvancomycin derivatives” (2012).
In brackets after ≈: the same amount, converted by molar mass.

Tests used:
Type in all cases: functional
Enterococcus faecalis [1] = assay: Antibacterial activity against Enterococcus faecalis ATCC 700802 after 16 hrs by two-fold serial dilution method; conditions: ATCC 700802, 16 h
Summary of the method: (§1)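 CLSI agar dilution MIC. Compounds are dissolved in 50% water in DMSO as a stock, twofold serially diluted in sterile water, then diluted 10-fold into Mueller-Hinton agar. Organisms are grown in MH broth at 35 °C for 8 h and adjusted to 0.5 McFarland. They are applied to the drug-containing plates by multipoint inoculator and incubated at 35 °C for 16 h. Vancomycin and demethylvancomycin serve as controls.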

[2] = Antibacterial activity against Clostridium difficile ATCC 43255 after 16 hrs by two-fold serial dilution method; conditions: Clostridioides difficile, ATCC 43255, 16 h; summary of the method: as §1
Clostridioides difficile [3] = assay: Antibacterial activity against Clostridium difficile ATCC 700792 after 16 hrs by two-fold serial dilution method; conditions: ATCC 700792, 16 h; summary of the method: as §1
Enterococcus faecalis [4] = assay: Ratio of MIC for demethylvancomycin to compound MIC for Enterococcus faecalis ATCC 700802 after 16 hrs by two-fold serial dilution method
Clostridioides difficile [5] = assay: Antibacterial activity against Clostridium difficile IQCC 23903 after 16 hrs by two-fold serial dilution method; conditions: IQCC 23903, 16 h; summary of the method: as §1
Clostridioides difficile [6] = assay: Antibacterial activity against Clostridium difficile ATCC 700057 after 16 hrs by two-fold serial dilution method; conditions: ATCC 700057, 16 h; summary of the method: as §1
Enterococcus faecalis [7] = assay: Ratio of MIC for vancomycin to compound MIC for Enterococcus faecalis ATCC 700802 after 16 hrs by two-fold serial dilution method
Clostridioides difficile [8] = assay: Ratio of MIC for vancomycin to compound MIC for Clostridium difficile IQCC 23903 after 16 hrs by two-fold serial dilution method
Clostridioides difficile [9] = assay: Ratio of MIC for demethylvancomycin to compound MIC for Clostridium difficile IQCC 23903 after 16 hrs by two-fold serial dilution method
Clostridioides difficile [10] = assay: Ratio of MIC for vancomycin to compound MIC for Clostridium difficile ATCC 700057 after 16 hrs by two-fold serial dilution method
Clostridioides difficile [11] = assay: Ratio of MIC for vancomycin to compound MIC for Clostridium difficile ATCC 700792 after 16 hrs by two-fold serial dilution method
Clostridioides difficile [12] = assay: Ratio of MIC for vancomycin to compound MIC for Clostridium difficile ATCC 43255 after 16 hrs by two-fold serial dilution method
Clostridioides difficile [13] = assay: Ratio of MIC for demethylvancomycin to compound MIC for Clostridium difficile ATCC 700792 after 16 hrs by two-fold serial dilution method
Clostridioides difficile [14] = assay: Ratio of MIC for demethylvancomycin to compound MIC for Clostridium difficile ATCC 700057 after 16 hrs by two-fold serial dilution method
Clostridioides difficile [15] = assay: Ratio of MIC for demethylvancomycin to compound MIC for Clostridium difficile ATCC 43255 after 16 hrs by two-fold serial dilution method

CCCCCCCCCCCN[C@@]1(C)C[C@H](O[C@H]2[C@H](Oc3c4cc5cc3Oc3ccc(cc3Cl)[C@@H](O)[C@@H](NC(=O)[C@H](N)CC(C)C)C(=O)N[C@@H](CC(N)=O)C(=O)N[C@H]5C(=O)N[C@H]3C(=O)N[C@H](C(=O)N[C@H](C(=O)O)c5cc(O)cc(O)c5-c5cc3ccc5O)[C@H](O)c3ccc(c(Cl)c3)O4)O[C@H](CO)[C@@H](O)[C@@H]2O)O[C@@H](C)[C@H]1O
MIC (Enterococcus faecalis [1]): 0.5 µg/mL (≈ 0.315 µM) | MIC [2]: 0.5 µg/mL (≈ 0.315 µM) | MIC (Clostridioides difficile [3]): 0.5 µg/mL (≈ 0.315 µM) | Ratio (Enterococcus faecalis [4]): 64 | MIC (Clostridioides difficile [5]): 0.5 µg/mL (≈ 0.315 µM) | MIC (Clostridioides difficile [6]): 0.5 µg/mL (≈ 0.315 µM) | Ratio (Enterococcus faecalis [7]): 64

CC(C)C[C@@H](N)C(=O)N[C@H]1C(=O)N[C@@H](CC(N)=O)C(=O)N[C@H]2C(=O)N[C@H]3C(=O)N[C@H](C(=O)N[C@H](C(=O)O)c4cc(O)cc(O)c4-c4cc3ccc4O)[C@H](O)c3ccc(c(Cl)c3)Oc3cc2cc(c3O[C@@H]2O[C@H](CO)[C@@H](O)[C@H](O)[C@H]2O[C@H]2C[C@](C)(NCc3ccc4ccccc4c3)[C@H](O)[C@H](C)O2)Oc2ccc(cc2Cl)[C@H]1O
Ratio (Clostridioides difficile [8]): 2 | MIC (Enterococcus faecalis [1]): 16 µg/mL (≈ 10.2 µM) | Ratio (Clostridioides difficile [9]): 2 | MIC [2]: 0.25 µg/mL (≈ 0.159 µM) | MIC (Clostridioides difficile [3]): 0.125 µg/mL (≈ 0.0793 µM) | Ratio (Clostridioides difficile [10]): 2 | Ratio (Clostridioides difficile [11]): 2 | MIC (Clostridioides difficile [5]): 0.25 µg/mL (≈ 0.159 µM) | Ratio (Clostridioides difficile [12]): 2 | MIC (Clostridioides difficile [6]): 0.25 µg/mL (≈ 0.159 µM) | Ratio (Clostridioides difficile [13]): 2 | Ratio (Clostridioides difficile [14]): 2 | Ratio (Clostridioides difficile [15]): 2

CC(C)C[C@@H](N)C(=O)N[C@H]1C(=O)N[C@@H](CC(N)=O)C(=O)N[C@H]2C(=O)N[C@H]3C(=O)N[C@H](C(=O)N[C@H](C(=O)O)c4cc(O)cc(O)c4-c4cc3ccc4O)[C@H](O)c3ccc(c(Cl)c3)Oc3cc2cc(c3O[C@@H]2O[C@H](CO)[C@@H](O)[C@H](O)[C@H]2O[C@H]2C[C@](C)(NCCC(C)CC(C)(C)C)[C@H](O)[C@H](C)O2)Oc2ccc(cc2Cl)[C@H]1O (some centres undefined)
Ratio (Clostridioides difficile [8]): 2 | MIC (Enterococcus faecalis [1]): 8 µg/mL (≈ 5.12 µM) | Ratio (Clostridioides difficile [9]): 2 | MIC [2]: 0.5 µg/mL (≈ 0.32 µM) | MIC (Clostridioides difficile [3]): 0.5 µg/mL (≈ 0.32 µM) | Ratio (Clostridioides difficile [10]): 2 | Ratio (Clostridioides difficile [11]): 2 | MIC (Clostridioides difficile [5]): 0.25 µg/mL (≈ 0.16 µM) | Ratio (Clostridioides difficile [12]): 2 | MIC (Clostridioides difficile [6]): 0.25 µg/mL (≈ 0.16 µM) | Ratio (Clostridioides difficile [13]): 2 | Ratio (Clostridioides difficile [14]): 2 | Ratio (Clostridioides difficile [15]): 2

CC(C)C[C@@H](N)C(=O)N[C@H]1C(=O)N[C@@H](CC(N)=O)C(=O)N[C@H]2C(=O)N[C@H]3C(=O)N[C@H](C(=O)N[C@H](C(=O)O)c4cc(O)cc(O)c4-c4cc3ccc4O)[C@H](O)c3ccc(c(Cl)c3)Oc3cc2cc(c3O[C@@H]2O[C@H](CO)[C@@H](O)[C@H](O)[C@H]2O[C@H]2C[C@](C)(NCc3c4ccccc4cc4ccccc34)[C@H](O)[C@H](C)O2)Oc2ccc(cc2Cl)[C@H]1O
Ratio (Clostridioides difficile [8]): 2 | MIC (Enterococcus faecalis [1]): 2 µg/mL (≈ 1.23 µM) | Ratio (Clostridioides difficile [9]): 2 | MIC [2]: 0.25 µg/mL (≈ 0.154 µM) | MIC (Clostridioides difficile [3]): 0.25 µg/mL (≈ 0.154 µM) | Ratio (Clostridioides difficile [10]): 2 | Ratio (Clostridioides difficile [11]): 2 | MIC (Clostridioides difficile [5]): 0.25 µg/mL (≈ 0.154 µM) | Ratio (Clostridioides difficile [12]): 2 | MIC (Clostridioides difficile [6]): 0.5 µg/mL (≈ 0.308 µM) | Ratio (Clostridioides difficile [13]): 2 | Ratio (Clostridioides difficile [14]): 2 | Ratio (Clostridioides difficile [15]): 2

CC(C)C[C@@H](N)C(=O)N[C@H]1C(=O)N[C@@H](CC(N)=O)C(=O)N[C@H]2C(=O)N[C@H]3C(=O)N[C@H](C(=O)N[C@H](C(=O)O)c4cc(O)cc(O)c4-c4cc3ccc4O)[C@H](O)c3ccc(c(Cl)c3)Oc3cc2cc(c3O[C@@H]2O[C@H](CO)[C@@H](O)[C@H](O)[C@H]2O[C@H]2C[C@](C)(NCc3ccc(Br)cc3)[C@H](O)[C@H](C)O2)Oc2ccc(cc2Cl)[C@H]1O
Ratio (Clostridioides difficile [8]): 2 | MIC (Enterococcus faecalis [1]): 8 µg/mL (≈ 4.99 µM) | Ratio (Clostridioides difficile [9]): 2 | MIC [2]: 0.25 µg/mL (≈ 0.156 µM) | MIC (Clostridioides difficile [3]): 0.25 µg/mL (≈ 0.156 µM) | Ratio (Clostridioides difficile [10]): 2 | Ratio (Clostridioides difficile [11]): 2 | MIC (Clostridioides difficile [5]): 0.25 µg/mL (≈ 0.156 µM) | Ratio (Clostridioides difficile [12]): 2 | MIC (Clostridioides difficile [6]): 0.25 µg/mL (≈ 0.156 µM) | Ratio (Clostridioides difficile [13]): 2 | Ratio (Clostridioides difficile [14]): 2 | Ratio (Clostridioides difficile [15]): 2
